Consider 22 compounds from ChEMBL document CHEMBL3112403, “Design, synthesis and evaluation of second generation MurF inhibitors based on a cyanothiophene scaffold” (Eur J Med Chem, 2014).

Active and inactive are the calls of the source. The calls are words filed in the database; no cut-off is given here. Some results are limits rather than exact numbers.

Assay [1] deals with Staphylococcus aureus. In words: Antibacterial activity against Staphylococcus aureus SH1000 assessed as growth inhibition by broth microdilution method. In kind it is functional. Summed up: (§1)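 MICs by broth microdilution in Mueller-Hinton broth following CLSI guidelines.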
Assay [2] concerns the target T1, UDP-N-acetylmuramoyl-tripeptide--D-alanyl-D-alanine ligase (Streptococcus pneumoniae) (UniProt Q9ZHC3).
T1 sequence (whole entry): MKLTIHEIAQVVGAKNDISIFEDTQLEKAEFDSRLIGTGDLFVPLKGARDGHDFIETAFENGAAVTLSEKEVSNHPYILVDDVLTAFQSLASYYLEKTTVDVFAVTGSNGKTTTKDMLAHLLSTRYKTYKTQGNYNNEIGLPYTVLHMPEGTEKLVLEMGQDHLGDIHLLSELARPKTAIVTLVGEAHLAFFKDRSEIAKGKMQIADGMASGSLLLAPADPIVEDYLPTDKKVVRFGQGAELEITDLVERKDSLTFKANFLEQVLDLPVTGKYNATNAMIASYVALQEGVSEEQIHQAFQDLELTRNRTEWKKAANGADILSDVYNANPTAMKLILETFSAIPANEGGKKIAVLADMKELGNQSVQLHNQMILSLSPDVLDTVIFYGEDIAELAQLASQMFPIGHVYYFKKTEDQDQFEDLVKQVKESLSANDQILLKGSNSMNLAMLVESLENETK
In words: Inhibition of Streptococcus pneumoniae MurF ligase using D-Ala-D-Ala as substrate assessed as residual activity at 250 uM after 15 mins by malachite green assay. The gist of the method: (§2)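 Purified S. pneumoniae MurF in 50 mM Hepes pH 8.0 with 50 mM MgCl2, 0.005% Triton X-114, 100 µM D-Ala-D-Ala, 50 µM UMtri-L-Lys and 250 µM ATP, with 5% DMSO final. After 15 min at 37 °C, Biomol reagent was added and absorbance read at 650 nm, in duplicate. RA was taken against a 5% DMSO control. IC50 was the 50% RA point from seven concentrations.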

Assay [3] has as its system Escherichia coli. In words: Antibacterial activity against Escherichia coli 1411 assessed as growth inhibition by broth microdilution method. In kind it is functional. Summed up:
as §1

The subject of assay [4] is Escherichia coli. In words: Antibacterial activity against Escherichia coli 1411 assessed as growth inhibition by broth microdilution method in presence of polymyxin B nonapeptide. In kind it is functional. Summed up:
(§3)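 Broth microdilution MIC in Mueller-Hinton broth per CLSI, run with 4 µg/mL polymyxin B nonapeptide to permeabilize the outer membrane.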

Assay [5] deals with Escherichia coli. In words: Antibacterial activity against Escherichia coli AB734 assessed as growth inhibition by broth microdilution method in presence of polymyxin B nonapeptide. In kind it is functional. Summed up:
as §3

Assay [6] relates to Escherichia coli. In words: Antibacterial activity against Escherichia coli AB734 assessed as growth inhibition by broth microdilution method. The assay is classed as functional. The gist of the method:
as §1

For assay [7], the system named is Escherichia coli. In words: Inhibition of […] MurF ligase using D-Ala-D-Ala as substrate assessed as residual activity at 250 uM after 15 mins by malachite green assay. Summed up:
(§4)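 After 15 min at 37 °C, Biomol reagent was added and phosphate read at 650 nm, in duplicate. RA was taken relative to a 5% DMSO control. IC50 was taken as the concentration giving 50% RA, from seven concentrations.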

The test system of assay [8] is Escherichia coli. In words: Antibacterial activity against Escherichia coli ES100 harboring tolC deletion mutant assessed as growth inhibition by broth microdilution method. In kind it is functional. Summed up:
(§5)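 MIC by broth microdilution in Mueller-Hinton broth following CLSI guidelines. ES100 is the tolC derivative of AB734, and SM1411 is the acrAB derivative of 1411; both are efflux-deficient E. coli strains. Growth inhibition was read as the minimum inhibitory concentration.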

Assay [9] has as its system Escherichia coli. In words: Antibacterial activity against Escherichia coli SM1411 harboring acrAB deletion mutant assessed as growth inhibition by broth microdilution method. In kind it is functional. Summed up:
as §5

The target in assay [10] is T2, UDP-N-acetylmuramoyl-tripeptide--D-alanyl-D-alanine ligase (Streptococcus pneumoniae, UniProt Q9ZHC3).
T2 sequence (Q9ZHC3 whole entry): T1 sequence (whole entry)
In words: Inhibition of Streptococcus pneumoniae MurF ligase using D-Ala-D-Ala as substrate after 15 mins by malachite green assay. Summed up:
as §2

Assay [11] can be described thus: Inhibition of Escherichia coli MurF ligase using D-Ala-D-Ala as substrate after 15 mins by malachite green assay. The gist of the method: as §4
Assay [12] has as its system Staphylococcus aureus. In words: Antibacterial activity against Staphylococcus aureus SH1000 assessed as decrease in membrane integrity at 4 times MIC by BacLight assay. The assay is classed as functional, organism-based. The gist of the method: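 Membrane damage was measured with the BacLight assay in cells exposed to compound at 4 × MIC and compared with a drug-free control.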

The target of assay [13] is T1, UDP-N-acetylmuramoyl-tripeptide--D-alanyl-D-alanine ligase (Streptococcus pneumoniae). In words: Inhibition of Streptococcus pneumoniae MurF ligase using D-Ala-D-Ala as substrate assessed as residual activity at 100 uM after 15 mins by malachite green assay. Summed up: as §2
Assay [14] deals with Escherichia coli. In words: Inhibition of […] MurF ligase using D-Ala-D-Ala as substrate assessed as residual activity at 100 uM after 15 mins by malachite green assay. The gist of the method: as §4

Regarding `CC(C)(C)OC(=O)N1CCc2c(sc(NC(=O)c3cc(OCCNC(=O)C(F)(F)F)ccc3Cl)c2C#N)C1`, the minimal inhibitory concentration (MIC) in assay [1], in assay [3], in [4], in assay [5], in assay [6] and in assay [8] was above 256 µg/mL throughout. In addition, the minimum inhibitory concentration (MIC) in assay [9] was above 256 µg/mL. Also, the Activity came out at 96% in [2] and 102% in assay [7].
Turning to `N#Cc1ccc(CN2CCc3c(sc(NC(=O)c4cc(OCCNC(=O)C(F)(F)F)ccc4Cl)c3C#N)C2)cc1`, the MIC in [1], in [3], in [4], in [5], in [6] and in assay [8] was above 256 µg/mL throughout. Besides, the MIC in assay [9] was above 256 µg/mL. Besides, the Activity is 55% in assay [2] and 45% in assay [7].
With `N#Cc1c(NC(=O)c2cc(OCC(N)=O)ccc2Cl)sc2c1CCCC2`, the Activity came to 87% in [2] and 74% in assay [7].
`Cl.N#Cc1c(NC(=O)c2cc(OCCNC(=N)N)ccc2Cl)sc2c1CCN(Cc1ccccc1)C2`: the MIC in assay [1] came out at 8 µg/mL; in assay [3], 32 µg/mL; in assay [4], 16 µg/mL; in [5], 16 µg/mL; in assay [6], 32 µg/mL; in [8] it was 8 µg/mL. Besides, the MIC in assay [9] amounted to 32 µg/mL. Also, the 50% inhibitory concentration (IC50) in [10] stood at 55 µM; in assay [11], 57 µM. In addition, the result in assay [12] was inactive.
Regarding `Cl.N#Cc1ccc(CN2CCc3c(sc(NC(=O)c4cc(OCCNC(=N)N)ccc4Cl)c3C#N)C2)cc1`, the MIC in assay [1] was found to be 16 µg/mL; in assay [3] it was 128 µg/mL; in assay [4] it was 32 µg/mL; in assay [5], 32 µg/mL; in assay [6], 256 µg/mL; in assay [8], 16 µg/mL. Also, the MIC in assay [9] was 16 µg/mL. Further, the concentration for half-maximal inhibition (IC50) stood at 61 µM in assay [10] and 66 µM in assay [11]. The result in assay [12] was inactive.
Turning to `N#Cc1c(NC(=O)c2cccc(OCc3ccc(Cl)cc3)c2)sc2c1CCCC2`, the Activity was 102% in assay [13] and 97% in assay [14].
The corresponding values for `N#Cc1c(NC(=O)c2cc(OCc3ccccc3)ccc2Cl)sc2c1CCCC2` are 81% and 82%.
Regarding `N#Cc1c(NC(=O)c2cc(OCCNC(=O)C(F)(F)F)ccc2Cl)sc2c1CCNC2.O=C(O)C(F)(F)F`, the minimum inhibitory concentration (MIC) in [1], in [3], in assay [4], in assay [5], in [6] and in assay [8] was above 256 µg/mL throughout. Besides, the MIC in assay [9] was above 256 µg/mL. Moreover, the Activity in [2] was 99%; in assay [7] it was 91%.
On to `N#Cc1c(NC(=O)c2cc(OCCN)ccc2Cl)sc2c1CCNC2`, for which the MIC in [1], in [3], in assay [4], in assay [5], in assay [6] and in assay [8] was above 256 µg/mL in each case. In addition, in [9], the minimum inhibitory concentration (MIC) was above 256 µg/mL. Besides, the Activity in [2] turned out to be 85%; in assay [7], 65%.
For `N#Cc1c(NC(=O)c2cc(OCCNC(=N)N)ccc2Cl)sc2c1CCC(c1ccc(O)cc1)C2` (stereo unspecified), the outcome in assay [12] was inactive.
As to `N#Cc1c(NC(=O)c2cccc(OCC3CCCC3)c2)sc2c1CCCC2`, the Activity in [13] stood at 81%; in [14] it was 99%.
The corresponding values for `N#Cc1ccc(COc2ccc(Cl)c(C(=O)Nc3sc4c(c3C#N)CCCC4)c2)cc1` are 102% and 97%.
With `N#Cc1c(NC(=O)c2cccc(OCn3cccn3)c2)sc2c1CCCC2`, the values for the Activity in [13] and in [14] were 89% and 85%, respectively.
For the compound `N#Cc1c(NC(=O)c2cc(OCCNC(=O)C(F)(F)F)ccc2Cl)sc2c1CCN(Cc1ccccc1)C2`, the minimal inhibitory concentration (MIC) in assay [1], in assay [3], in assay [4], in assay [5], in assay [6] and in assay [8] was above 256 µg/mL throughout. Further, the minimal inhibitory concentration (MIC) in [9] was above 256 µg/mL. This compound yielded a 50% inhibitory concentration (IC50) in assay [10] of 172 µM. The Activity in assay [7] was determined as 46%.
For the compound `COc1ccc(CN2CCc3c(sc(NC(=O)c4cc(OCCN)ccc4Cl)c3C#N)C2)cc1`, the minimal inhibitory concentration (MIC) in assay [1] was 128 µg/mL; in assay [3], 128 µg/mL; in assay [4], 64 µg/mL; in assay [5], 64 µg/mL; in assay [6] it was 128 µg/mL; in [8], 32 µg/mL. Further, in assay [9], the minimum inhibitory concentration (MIC) was 64 µg/mL. Further, the IC50 in assay [10] came to 125 µM; in assay [11] it was 73 µM. Also, in assay [12], the outcome was inactive.
For the compound `CC(=O)Oc1ccc(C2CCc3c(sc(NC(=O)c4cc(OCCNC(=O)C(F)(F)F)ccc4Cl)c3C#N)C2)cc1` (stereo unspecified), the Activity in assay [2] was 98%; in assay [7], 101%.
Regarding `COc1ccc(CN2CCc3c(sc(NC(=O)c4cc(OCCNC(=O)C(F)(F)F)ccc4Cl)c3C#N)C2)cc1`, the minimum inhibitory concentration (MIC) in [1], in assay [3], in assay [4], in assay [5], in assay [6] and in assay [8] was above 256 µg/mL in each case. The minimal inhibitory concentration (MIC) in assay [9] is above 256 µg/mL. It took 154 µM to reach half-maximal inhibition in [10] (IC50). In addition, the Activity in [7] stood at 81%.
`COC(=O)c1ccc(CN2CCc3c(sc(NC(=O)c4cc(OCCNC(=O)C(F)(F)F)ccc4Cl)c3C#N)C2)cc1`: the minimum inhibitory concentration (MIC) in assay [1], in [3], in [4], in assay [5], in [6] and in assay [8] was above 256 µg/mL in each case. The MIC in assay [9] is above 256 µg/mL. The Activity in assay [2] was 55%. Further, the IC50 in assay [11] was 255 µM.
With `COC(=O)c1ccc(CN2CCc3c(sc(NC(=O)c4cc(OCCNC(=N)N)ccc4Cl)c3C#N)C2)cc1.Cl`, the MIC in assay [1] amounted to 8 µg/mL; in [3] it was 64 µg/mL; in [4], 32 µg/mL; in assay [5] it was 32 µg/mL; in assay [6] it was 64 µg/mL; in [8], 8 µg/mL. The minimum inhibitory concentration (MIC) in [9] is 16 µg/mL. Also, the IC50 amounted to 37 µM in assay [10] and 80 µM in assay [11]. Also, the outcome in [12] was inactive.
In the case of `N#Cc1c(NC(=O)c2cc(OCCNC(=O)C(F)(F)F)ccc2Cl)sc2c1CCN(Cc1cccc(O)c1)C2`, the MIC in assay [1], in assay [3], in [4], in assay [5], in assay [6] and in assay [8] was above 256 µg/mL in each case. The minimal inhibitory concentration (MIC) in [9] is above 256 µg/mL. In addition, the Activity in assay [2] was determined as 71%; in assay [7], 56%.
With `N#Cc1c(NC(=O)c2cccc(OCCCN)c2)sc2c1CCCC2`, the Activity in assay [2] was found to be 53%; in assay [7], 75%.
For `N#Cc1c(NC(=O)c2cccc(OCCN)c2)sc2c1CCCC2`, the figures for the Activity in [13] and in assay [14] were 98% and 93%, respectively.
